Assay results published in ChEMBL document CHEMBL2169772, “Discovery of (2S)-1-[4-(2-{6-amino-8-[(6-bromo-1,3-benzodioxol-5-yl)sulfanyl]-9H-purin-9-yl}ethyl)piperidin-1-yl]-2-hydroxypropan-1-one (MPC-3100), a purine-based Hsp90 inhibitor” (J Med Chem, 2012).

How the values were obtained:
Heat shock protein HSP90 [1] = target: T1, Heat shock protein HSP90 (Homo sapiens, UniProt P07900+P08238); experiment: Inhibition of human HSP90 using BODIPY labelled geldanamycin as substrate by fluorescence polarization assay; format: protein assay
[2] = Cytotoxicity against human NCI-ADR-RES cells overexpressing P-gp 1 assessed as inhibition of tumor growth incubated for 72 hrs by luminometry; format: functional, cell-based
How it was run: (§1)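 Cells seeded at 5000 per well in DMEM with 10% serum and left overnight. Compound added from DMSO dilutions (0.4% DMSO final) for 72 h. After 5 min at room temperature, ATPLite two-step lysis and substrate added, 5 min incubation, then luminescence read. Values are the mean of at least two experiments.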

Heat shock protein HSP90 [3] = target: T1, Heat shock protein HSP90; experiment: Inhibition of human HSP90 in HCT116 cells expressing Her2 gene assessed as degradation of Her2 after 4 hrs by luciferase reporter gene assay; format: cell-based; details: hct-116
How it was run: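 HCT116 cells stably transfected with Her2 kinase domain (aa 641–975) fused to firefly luciferase. Seeded at 10 000 per well in DMEM with 10% serum and left overnight. Compound added from DMSO (0.4% final) for 4 h. Steady-Glo added at room temperature for 5 min, then luminescence read.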

HCT-116 = experiment: Cytotoxicity against human HCT116 cells assessed as inhibition of tumor growth incubated for 72 hrs by luminometry; format: functional, cell-based; details: HCT-116, 72 h; how it was run: as §1
[4] = Metabolic stability in human liver microsomes assessed as percent of residual drug in presence of NADPH incubated for 40 mins by LC-ESI-MS/MS method; format: ADME, Microsome; details: liver microsomes, read-out: Stability
How it was run: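 Test article incubated in duplicate with human liver microsomes (0.5 mg/mL protein) in 100 mM potassium phosphate pH 7.4. Started with 1 mM NADPH. Stopped with acetonitrile at 0, 10, 20 and 40 min. LC-MS/MS peak area at 40 min reported as percent of 0 min. No-NADPH control incubated for 40 min.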

| SMILES | IC50 (Heat shock protein HSP90 [1]) [µM] | IC50 [2] [µM] | IC50 (Heat shock protein HSP90 [3]) [µM] | IC50 (HCT-116) [nM] | remaining at 40 min [4] [%] |
| --- | --- | --- | --- | --- | --- |
| Cn1nnnc1N1CCC(CCn2c(Sc3cc4c(cc3Br)OCO4)nc3c(N)ncnc32)CC1 | 0.045 | 0.13 | 0.031 | 62 | 0 |
| C[C@H](O)C(=O)N1CCC(CCn2c(Sc3cc4c(cc3Cl)OCO4)nc3c(N)ncnc32)CC1 | 0.65 | 20 | 0.54 | 2700 | 32 |
| CC(C)CN1CCC(CCn2c(Sc3cc4c(cc3Br)OCO4)nc3c(N)ncnc32)CC1 | 0.7 | 1.98 | 0.11 | – | – |
| Nc1ncnc2c1nc(Sc1cc3c(cc1Br)OCO3)n2CCC1CCN(CC2CCCCC2)CC1 | 0.24 | 0.722 | 0.25 | 1000 | 10 |
| Nc1ncnc2c1nc(Sc1cc3c(cc1Br)OCO3)n2CCc1ccccc1Br [BROMODERIVATIVE] | 0.03 | – | 0.05 | 200 | < 1 |
| Nc1ncnc2c1nc(Sc1cc3c(cc1Br)OCO3)n2CCC1CCN(C(=O)C2CC2)CC1 | 0.11 | 0.93 | 0.11 | 650 | 1 |
| Nc1ncnc2c1nc(Sc1cc3c(cc1Br)OCO3)n2CCc1ccccc1F | 0.03 | – | 0.05 | 200 | < 1 |
| C[C@H](N)C(=O)N1CCC(CCn2c(Sc3cc4c(cc3Br)OCO4)nc3c(N)ncnc32)CC1 | 0.11 | 100 | 0.2 | 1200 | 69 |
| Nc1ncnc2c1nc(Sc1cc3c(cc1Cl)OCO3)n2CCC1CCN(C=O)CC1 | 0.21 | 7.6 | 0.092 | 1400 | 31 |
| Nc1ncnc2c1nc(Sc1cc3c(cc1Br)OCO3)n2CCC1CCN(C(=O)[C@@H]2CCCN2)CC1 | 0.06 | 89 | 0.19 | 830 | 38 |
| C#CCN1CCC(CCn2c(Sc3cc4c(cc3Br)OCO4)nc3c(N)ncnc32)CC1 | 0.11 | 0.7 | 0.1 | 740 | 10 |
| CC(C)C[C@H](N)C(=O)N1CCC(CCn2c(Sc3cc4c(cc3Br)OCO4)nc3c(N)ncnc32)CC1 | 0.068 | 34 | 0.11 | 890 | 44 |
| Nc1ncnc2c1nc(Sc1cc3c(cc1Br)C(=O)CC3)n2CCC1CCN(C=O)CC1 | 0.06 | 100 | 0.06 | 270 | 30 |
| Nc1ncnc2c1nc(Sc1cc3c(cc1Br)CCO3)n2CCC1CCN(C=O)CC1 | 0.04 | 1.8 | 0.01 | 90 | – |
| CC(C)(N)C(=O)N1CCC(CCn2c(Sc3cc4c(cc3Br)OCO4)nc3c(N)ncnc32)CC1 | 0.18 | 50 | 0.96 | 1600 | – |
| CCCC(=O)N1CCC(CCn2c(Sc3cc4c(cc3Br)OCO4)nc3c(N)ncnc32)CC1 | 0.3 | 2 | – | 850 | 0 |
| Nc1ncnc2c1nc(Sc1cc3c(cc1Br)OCO3)n2CC[C@@H]1CCCCN1C=O | 0.18 | – | – | – | – |
| CN(C)CC(=O)N1CCC(CCn2c(Sc3cc4c(cc3Br)OCO4)nc3c(N)ncnc32)CC1 | 0.07 | 100 | 0.08 | 200 | – |

| SMILES | IC50 (Heat shock protein HSP90 [1]) [µM] | IC50 [2] [µM] | IC50 (Heat shock protein HSP90 [3]) [µM] | IC50 (HCT-116) [nM] | remaining at 40 min [4] [%] |
| --- | --- | --- | --- | --- | --- |
| Nc1ncnc2c1nc(Sc1cc3c(cc1Br)OCO3)n2CC[C@H]1CCCCN1C=O | 0.19 | – | – | – | – |
| CC(C)(C)n1nnnc1N1CCC(CCn2c(Sc3cc4c(cc3Br)OCO4)nc3c(N)ncnc32)CC1 | 1.8 | – | – | – | – |
| CC(=O)C(=O)N1CCC(CCn2c(Sc3cc4c(cc3Br)OCO4)nc3c(N)ncnc32)CC1 | 0.11 | 100 | 0.034 | 270 | 2 |
| Nc1ncnc2c1nc(Sc1cc3c(cc1Br)OCO3)n2CCC1CCN(C(=O)C2CCCC2)CC1 | 0.25 | 0.37 | 0.25 | 1300 | 0 |
| C[C@H](O)C(=O)N1CCC(CCn2c(Sc3cc4c(cc3Br)CCO4)nc3c(N)ncnc32)CC1 | 0.034 | 11 | 0.028 | 210 | 21 |
| Nc1ncnc2c1nc(Sc1cc3c(cc1Br)OCO3)n2CCC1CCOCC1 | 0.057 | – | 0.09 | 590 | 0 |
| Nc1ncnc2c1nc(Sc1cc3c(cc1Br)OCO3)n2CCC1CCNCC1 | 0.47 | > 100 | 0.95 | 4600 | 78 |
| Nc1ncnc2c1nc(Sc1cc3c(cc1Br)OCO3)n2CCC1CCC(F)(F)CC1 | 1 | – | – | – | 15 |
| N#Cc1cc2c(cc1Sc1nc3c(N)ncnc3n1CCC1CCN(C=O)CC1)OCO2 | 0.21 | – | 0.25 | 25000 | 81 |
| CC(C)(O)C(=O)N1CCC(CCn2c(Sc3cc4c(cc3Br)OCO4)nc3c(N)ncnc32)CC1 | > 5 | – | – | – | – |
| Nc1ncnc2c1nc(Sc1cc3c(cc1Br)OCO3)n2CCc1ccccc1Cl [CHLORODERIVATIVE] | 0.03 | – | 0.05 | 200 | < 1 |
| Nc1ncnc2c1nc(Sc1cc3ccoc3cc1Br)n2CCC1CCN(C=O)CC1 | 0.9 | 7.9 | 0.66 | 4400 | 51 |
| CN1CCOc2cc(Sc3nc4c(N)ncnc4n3CCC3CCN(C=O)CC3)c(Br)cc21 | 0.065 | 100 | 0.032 | 250 | – |
| Nc1ncnc2c1nc(Sc1cc3c(cc1Br)OCO3)n2CCC1CCN(CC(F)(F)F)CC1 | 0.6 | – | – | – | – |
| CC(=O)N1CCC(CCn2c(Sc3cc4c(cc3Br)OCO4)nc3c(N)ncnc32)CC1 | 0.06 | 3 | 0.09 | 730 | 17 |
| Nc1ncnc2c1nc(Sc1cc3c(cc1Br)OCC3)n2CCC1CCN(C=O)CC1 | 0.4 | 86 | 0.28 | 1200 | 5 |
| CN1CCOc2cc(Br)c(Sc3nc4c(N)ncnc4n3CCC3CCN(C=O)CC3)cc21 | 0.31 | 20 | 0.21 | 1500 | 0 |
| Nc1ncnc2c1nc(Sc1cc3c(cc1Br)CCC3)n2CCC1CCN(C=O)CC1 | 0.02 | 0.23 | – | 20 | 1 |
